Compound activity (PubChem)
MrgX1 allo act – positive allosteric modulators of MrgX1, primary screen, HEK293 cells, Fluo-4 calcium flux; Mas-related G-protein coupled receptor member X1 (Homo sapiens), Q96LB2; FDSS; stronger effect = higher value; B-score at 10 µM; hit rate 0.63% among 310,000;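 active = plate-corrected calcium response at least 3 library SD above typical, normal starting fluorescence, not activating the receptor alone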;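 also: compound read alongside a low EC10 to EC30 dose of BAM8-22 agonist; peak minus trough fluorescence over baseline measured at the second addition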
Target sequence (Q96LB2 whole entry, looked up): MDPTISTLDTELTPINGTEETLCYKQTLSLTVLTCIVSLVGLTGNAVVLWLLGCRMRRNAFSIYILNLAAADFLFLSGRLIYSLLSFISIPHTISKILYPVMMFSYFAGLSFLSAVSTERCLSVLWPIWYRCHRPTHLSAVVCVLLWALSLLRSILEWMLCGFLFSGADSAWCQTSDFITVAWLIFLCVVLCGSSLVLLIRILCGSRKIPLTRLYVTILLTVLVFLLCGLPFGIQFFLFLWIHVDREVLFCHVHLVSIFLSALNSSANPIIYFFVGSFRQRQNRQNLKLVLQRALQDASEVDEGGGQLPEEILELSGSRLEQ
MrgX1 agonist – agonists of human MrgX1 receptor, primary screen, HEK293 cells, Fluo-4 calcium flux; B-score at 10 µM; hit rate 0.44% among 310,000; Mas-related G-protein coupled receptor member X1 (Homo sapiens), Q96LB2; AID 588627, 2011; Fluo-4 calcium fluorescence, agonist mode; stronger effect = higher value;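 active = calcium response B-score plate-corrected fluorescence ratio at least 3 library SD, with starting fluorescence B-score inside 5 SD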
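Assay system: stable human MrgX1 HEK293 cell line. Quantity: 15,000 cells per well. Schedule: cells plated overnight, dye loaded 0.5 h 37 °C, 0.5 h room temperature. Detection: Fluo-4 NW calcium-flux fluorescence, kinetic read. Read-out basis: peak-minus-minimum fluorescence over baseline, converted to B scores. Control set: positive and negative control wells on each plate.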
RGS4 block – RGS4 inhibitors, primary screen, cell-based, HEK293 M3R inducible RGS4, calcium flux; Regulator of G-protein signaling 4 (Homo sapiens), P49798; Fluo-4 calcium flux; stronger effect = higher value; triggered by carbachol at its EC20; B-score at 10 µM; hit rate 0.45% among 310,000; AID 463165, 2010;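 active = B-score, a plate-corrected calcium signal, over three deviations above library mean, with baseline fluorescence within five deviations of library mean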;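 also: RGS4 expression induced by doxycycline in cells with stable M3 receptor; B-score is computed from the integrated fluorescence ratio over baseline after carbachol; higher B-score means a larger calcium signal and so more RGS4 inhibition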
Target sequence (P49798 whole entry, looked up): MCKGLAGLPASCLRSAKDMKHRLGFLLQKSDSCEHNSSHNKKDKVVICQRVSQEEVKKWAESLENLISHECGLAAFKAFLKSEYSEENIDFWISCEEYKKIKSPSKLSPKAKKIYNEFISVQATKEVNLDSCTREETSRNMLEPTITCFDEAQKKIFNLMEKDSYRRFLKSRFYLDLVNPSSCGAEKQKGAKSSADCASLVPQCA
RGS4 act – RGS4 potentiators or activators, primary screen, cell-based, HEK293 M3R inducible RGS4, calcium flux | carbachol calcium flux Fluo4; stronger effect = lower value | B-score at 10 µM | hit rate 0.92% among 310,000 | AID 463111, 2010;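 active = B-score of the integrated calcium signal more than 4 SD below the library mean, with starting fluorescence not abnormally high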;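 also: negative B-score means reduced calcium response which marks RGS4 activation or potentiation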
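test system = HEK293 cells with stable M3R and inducible RGS4 | schedule = recording 10 s baseline at 1 Hz, 100 s post-agonist | technique = Fluo4-AM (2 µM) calcium-flux fluorescence, kinetic read | measure = Agonist-evoked peak-minus-minimum fluorescence over baseline, integrated ratio, B score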
MrgX1 antag – antagonists of human MrgX1 receptor, primary screen, HEK293 cells, Fluo-4 calcium flux; hit rate 1.3% among 310,000; BAM8-22 antagonism; stronger effect = lower value; B-score at 10 µM;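 active = calcium-response B-score plate-corrected more than 3 library SD below zero, starting fluorescence within 5 deviations, no agonist response on first addition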;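 also: peak minus trough fluorescence over baseline after final BAM8-22 challenge near maximal dose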
MrgX1 PAM conf – MrgX1 positive allosteric modulators, duplicate retest, confirmation, HEK293 cells, Fluo-4 calcium flux. shares compounds with MrgX1 allo act. Fluo-4 calcium fluorescence, FDSS. activation (ratio percentage), % at 10 µM. hit rate 13% among 1,200. AID 602413, 2012;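 active = ratio at least 3 SD above the weak peptide control, stable starting fluorescence, no direct agonism earlier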;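 also: compound followed by low BAM8-22 agonist challenge near EC20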
HEK293 Ca flux – nonspecific calcium signal in parental HEK293, confirmation, counter-screen for MrgX1 antagonist project, parental HEK293 cells, Fluo-4 calcium flux; AID 624111, 2012; fluorescence ratio F(max-min)/F0 at 10 µM; shares compounds with MrgX1 antag; Fluo-4 calcium fluorescence, FDSS; hit rate 2% among 4,000;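 active = duplicate-averaged calcium fluorescence ratio at least three times the standard deviation of buffer wells, a nonspecific response in parental cells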
HEK293 Ca counter – calcium response in parental HEK293 cells, primary screen, counter-screen for MrgX1 allosteric activator project, cell-based, Fluo-4 calcium flux, duplicate; shares compounds with MrgX1 antag; Fluo-4 fluorescence ratio; stronger effect = higher value; fluorescence ratio F(max-min)/F0 at 10 µM; hit rate 0.4% among 4,000;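 active = calcium fluorescence ratio, averaged over duplicates, at least 3 SD of the buffer-well ratio, meaning a nonspecific response in receptor-free cells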;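 also: untransfected parental HEK293 lacking MrgX1 used as counterscreen for MrgX1 allosteric activators; fluorescence change taken during the second addition on a kinetic imager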
HEK293 Ca cntr2 – calcium response in parental HEK293 cells, primary screen, counter-screen for MrgX1 agonist project, cell-based, Fluo-4 calcium flux, duplicate, agonist mode | shares compounds with MrgX1 antag | fluorescence ratio F(max-min)/F0 at 10 µM | hit rate 8.7% among 4,000 | AID 624115, 2012 | Fluo-4 calcium fluorescence (FDSS); stronger effect = higher value;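 active = calcium fluorescence ratio at least three times the spread of buffer wells, meaning a non-specific response in parental cells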
A number is an active result. Most compounds without a hit are left out; they make up all but 3.5% or so of the library.

How did Cn1cccc1-c1nc2ccc(NC(=O)c3ccccc3)cc2[nH]1 do in these assays?
MrgX1 allo act: 7.2; MrgX1 agonist: inactive; RGS4 block: inactive; RGS4 act: inactive; MrgX1 antag: inactive; MrgX1 PAM conf: 39%; HEK293 Ca flux: inactive; HEK293 Ca counter: inactive; HEK293 Ca cntr2: inactive

What do the screens show for `O=C(NCc1ccccn1)c1ccc(COc2ccc(Cl)cc2)o1`?
MrgX1 allo act: 7.31; MrgX1 agonist: inactive; RGS4 block: inactive; RGS4 act: inactive; MrgX1 antag: inactive; MrgX1 PAM conf: inactive; HEK293 Ca flux: inactive; HEK293 Ca counter: inactive; HEK293 Ca cntr2: inactive

Results for NCCCC[C@H]1CN=C(N)N1CCc1cccc2ccccc12 ?
MrgX1 allo act: 33; MrgX1 agonist: inactive; RGS4 block: inactive; RGS4 act: inactive; MrgX1 antag: inactive; MrgX1 PAM conf: inactive; HEK293 Ca flux: inactive; HEK293 Ca counter: inactive; HEK293 Ca cntr2: inactive

How did CCOC(=O)c1ccc(N2C(=O)c3n[nH]c(C)c3C2c2ccco2)cc1 (stereo not drawn) do in these assays?
MrgX1 allo act: inactive; MrgX1 agonist: inactive; RGS4 block: inactive; RGS4 act: inactive; MrgX1 antag: inactive

What do the screens show for `CC(=O)N(CCC1(c2ccc(C)cc2)CCOC(C(C)C)C1)Cc1ccco1` (stereo not drawn)?
MrgX1 allo act: 10; MrgX1 agonist: inactive; RGS4 block: inactive; RGS4 act: inactive; MrgX1 antag: inactive; MrgX1 PAM conf: inactive; HEK293 Ca flux: inactive; HEK293 Ca counter: inactive; HEK293 Ca cntr2: inactive

Results for C#CCOCCOCCOCCNc1nc(N2CCN(C(=O)CCCCCCCCCCNC(=O)[C@H](CCCCN)n3cc(CCO)nn3)CC2)nc(N2CCN(C(=O)CCCCCCCCCCNC(=O)[C@H](CCCCN)n3cc(CCO)nn3)CC2)n1 ?
MrgX1 allo act: inactive; MrgX1 agonist: inactive; MrgX1 antag: inactive

What do the screens show for `CN(C)CCCNCC(=O)NN(c1ccccc1)c1ccccc1`?
MrgX1 allo act: inactive; MrgX1 agonist: inactive; RGS4 block: inactive; RGS4 act: inactive; MrgX1 antag: inactive

How did COc1ccc(NC(=O)C2(c3ccccc3)CCCC2)cc1 do in these assays?
MrgX1 allo act: inactive; MrgX1 agonist: inactive; RGS4 block: inactive; RGS4 act: inactive; MrgX1 antag: inactive

What do the screens show for `C=C[C@@]1(C)CC(=O)[C@]2(O)[C@@]3(C)[C@@H](O)CCC(C)(C)[C@@H]3[C@H](OC(C)=O)[C@H](O)[C@@]2(C)O1`?
MrgX1 allo act: 7.72; MrgX1 agonist: inactive; RGS4 block: inactive; RGS4 act: inactive; MrgX1 antag: inactive; MrgX1 PAM conf: inactive; HEK293 Ca flux: inactive; HEK293 Ca counter: inactive; HEK293 Ca cntr2: inactive

What do the screens show for `CC1=CC(=O)O[C@@H]1[C@@]1(C)C[C@H]2OC(=O)C[C@H]3[C@@H](C)C(=O)C(O)=C1[C@@]23CO`?
MrgX1 allo act: inactive; MrgX1 agonist: inactive; RGS4 block: inactive; RGS4 act: inactive; MrgX1 antag: inactive

How did O=C(NC12CC3CC(CC(C3)C1)C2)c1ccc(-c2ccccc2Cl)o1 do in these assays?
MrgX1 allo act: 6.74; MrgX1 agonist: inactive; RGS4 block: inactive; RGS4 act: inactive; MrgX1 antag: inactive; MrgX1 PAM conf: inactive; HEK293 Ca flux: inactive; HEK293 Ca counter: inactive; HEK293 Ca cntr2: inactive

Results for COC(=O)C(NC(C)=O)(Nc1ccc(C)cn1)C(F)(F)F (stereo not drawn) ?
MrgX1 allo act: inactive; MrgX1 agonist: inactive; RGS4 block: inactive; RGS4 act: inactive; MrgX1 antag: inactive

How did O=C(COC(=O)c1cc(Br)ccc1Cl)NC1CCCC1 do in these assays?
MrgX1 allo act: 7.99; MrgX1 agonist: inactive; RGS4 block: inactive; RGS4 act: inactive; MrgX1 antag: inactive; MrgX1 PAM conf: inactive; HEK293 Ca flux: inactive; HEK293 Ca counter: inactive; HEK293 Ca cntr2: inactive

How did COC(=O)Cn1c(CN2CCN(C(=O)c3ccco3)CC2)nc2c1c(=O)n(C)c(=O)n2C do in these assays?
MrgX1 allo act: inactive; MrgX1 agonist: inactive; RGS4 block: inactive; RGS4 act: inactive; MrgX1 antag: inactive

What do the screens show for `COc1ccc(OCC(=O)N/N=C2\CCc3ccccc32)cc1`?
MrgX1 allo act: inactive; MrgX1 agonist: inactive; RGS4 block: inactive; RGS4 act: inactive; MrgX1 antag: inactive

How did COc1ccc(CNC(=O)COc2cc(=O)n(C)c3ccccc23)cc1 do in these assays?
MrgX1 allo act: inactive; MrgX1 agonist: inactive; RGS4 block: inactive; RGS4 act: inactive; MrgX1 antag: inactive

How did CNS(=O)(=O)c1ccc(CCC(=O)N2CCN(c3ccccc3OC)CC2)cc1 do in these assays?
MrgX1 allo act: 11; MrgX1 agonist: inactive; RGS4 block: inactive; RGS4 act: inactive; MrgX1 antag: inactive; MrgX1 PAM conf: inactive; HEK293 Ca flux: inactive; HEK293 Ca counter: inactive; HEK293 Ca cntr2: inactive

What do the screens show for `O=C(Nc1cc(F)c(Br)cc1F)c1ccc(Cl)cc1`?
MrgX1 allo act: 21; MrgX1 agonist: inactive; RGS4 block: inactive; RGS4 act: inactive; MrgX1 antag: inactive; MrgX1 PAM conf: 10%; HEK293 Ca flux: inactive; HEK293 Ca counter: inactive; HEK293 Ca cntr2: inactive

How did CN1C(C(=O)NCc2cccc(Br)c2)CC2Cn3c(nc4cc(Cl)c(Cl)cc43)C21 (stereo not drawn) do in these assays?
MrgX1 allo act: inactive; MrgX1 agonist: inactive; RGS4 block: inactive; RGS4 act: inactive; MrgX1 antag: inactive

How did O=C(c1ccc2ccccc2n1)N(CCO)Cc1ccccc1 do in these assays?
MrgX1 allo act: inactive; MrgX1 agonist: inactive; RGS4 block: inactive; RGS4 act: inactive; MrgX1 antag: inactive

How did CCN1CC2=C(OC(N)=C(C#N)C2c2ccccc2)/C(=C\c2ccccc2)C1 (stereo not drawn) do in these assays?
MrgX1 allo act: 22; MrgX1 agonist: inactive; RGS4 block: inactive; RGS4 act: inactive; MrgX1 antag: inactive; MrgX1 PAM conf: inactive; HEK293 Ca flux: inactive; HEK293 Ca counter: inactive; HEK293 Ca cntr2: inactive

What do the screens show for `N#Cc1ccc(-c2ccco2)nc1SCC(=O)c1ccc(Cl)cc1`?
MrgX1 allo act: 8.4; MrgX1 agonist: inactive; RGS4 block: inactive; RGS4 act: inactive; MrgX1 antag: inactive; MrgX1 PAM conf: inactive; HEK293 Ca flux: 0.48; HEK293 Ca counter: inactive; HEK293 Ca cntr2: inactive

How did O=C(Cc1c[nH]c2ccccc12)NCc1ccc2c(c1)OCO2 do in these assays?
MrgX1 allo act: inactive; MrgX1 agonist: inactive; RGS4 block: inactive; RGS4 act: inactive; MrgX1 antag: inactive
